Measurements from the EternaBench riboswitch data.

Test system: MS2 coat protein
Experiment: apparent Kd, MS2 coat protein; higher = weaker binding; RNA-MaP array; FMN 200 µM where present
Method in brief: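 The apparent Kd is reported as the median of filtered per-cluster binding-curve fits. To get these curves, designs transcribed by stalled E. coli RNA polymerase on Illumina sequencing-chip clusters were titrated with SNAP-549-labelled MS2 coat protein from 0.7 or 1.5 nM, doubling to 3 µM. Titrations were run without and then with constant ligand in 100 mM Tris-HCl pH 7.5, 80 mM KCl, 4 mM MgCl2, BSA, DTT, yeast tRNA and Tween-20, and green signal was normalised to red-channel RNA signal and control-cluster median Fmax.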

[1] = designed as: ON switch for flavin mononucleotide, no ligand
[2] = ligand present: flavin mononucleotide, designed as: ON switch for flavin mononucleotide
[3] = designed as: OFF switch for flavin mononucleotide, no ligand
[4] = ligand present: flavin mononucleotide, designed as: OFF switch for flavin mononucleotide

Row | Sequence | apparent Kd [1] [nM] | apparent Kd [2] [nM] | apparent Kd [3] [nM] | apparent Kd [4] [nM]
1 | AGGAGACAUGAGGAUCACCCAUGUGCACGUGGACGAGGAUAUGCUAGUAGAAGAUAGAAUGCAGAAGGCGUAAGAA | 75.7 | 76.8 |  | 
2 | GAUGCUAUCGGAGGAUAUUCAUACCGGAAACGGACAUGAGGAUCACCCAUGUGGCGAAAGCCUUGGGAGAAGGCCGAUAGCAUC | 610 | 20.5 |  | 
3 | AUCAGCUCGUCAGGAUAUACGUCACUGCGUCAGCGGUGUGGUAAGAUCACAUGAGGAUCACCCAUGUAGAAGGGACGAGCUGAU |  |  | 13.6 | 232
4 | CGGUACUGAGGAUAUACAUGAGGAUCACCCAUGUGUUCCAGCUAGCGUACUGGCAUUUGUAGAAGGCGGUGCUG |  |  | 16.8 | 48
5 | AAUUAUAUACAGAAGGAGUUAAAAGGAGUAUUACUAGGAUAUGUUCACAUGAGGAUCACCCAUGUCAUAUUGGGAUUUAUUUUU |  |  | 27.2 | 25.7
6 | GAAAACGGAGAGGAUAUUUGAGAUCAAAGCUCCAAAGAAGGCUCCACAUGAGGAUCACCCAUGUGGUCUUCAAU |  |  | 14.6 | 107
7 | CCUGCACAUGAGGAUCACCCAUGUUAGGAUAUCUCGCCGUCGGCUUGCCGACGGUAUUAGAGAAGGGACAAGGG |  |  | 34.7 | 45.5
8 | GCGUUACAUGAGGAUCACCCAUGUGAGGAUAUGGUGCGGUAGUGUCCUGUCGCGUACUCCAGAAGGCACGGGUG |  |  | 215 | 91.7
9 | GUGGUCAGACAUGAGGAUCACCCAUGUGGAAUAAAUAAGGAGAAGGAUAUCGAAUAUAGGAUAUACGAGAAGGUCUGGUUGGUG | 77.3 | 83.1 |  | 
10 | UGGACCGAGCUAUCGGUUGACUGGGAGGAUAUGACAUGAGGAUCACCCAUGUGGGAUCUAAAUUGUCAGAAGGCUCGAUCUGGG |  |  | 258 | 257
11 | GUAGAGAUUACAUGAGGAUCACCCAUGUCAGAACGGGUAAUCAGAAGGUAUUAUUAGAGAGAGGGUAAGGAUAUGAUUUUUUAU | 634 | 438 |  | 
12 | GAUUGACAUGAGGAUCACCCAUGUGAGGAUAUCGGCCGGACCUUGUUAGCUUCCAUCGCGAGAAGGUACAUAGG |  |  | 18.9 | 18.4
13 | AUAUUGUGAGGAUAUCCAAUAUAUGACAUGAGGAUCACCCAUGUUUCCACUCGUACCUCCGGAGAAGGCACUUAUA |  |  | 24.3 | 22.8
14 | ACUUACUGAGGAUAUACAUAGAUUUACAUGAGGAUCACCCAUGUUCCUCUAUGUAUAUAUGUAGAAGGCAGAAGGU |  |  | 24.6 | 77.8
15 | ACCAUUUACUAAUCUUCUAUACAUGAGGAUCACCCAUGUUUUGAGGAUAUCAGCGUGAAACACGCUGAGAAGGCAAAACAUUCG |  |  | 72 | 393
16 | GUAGCAUACCGAGGAUAUUCAUUACAUGAGGAUCACCCAUGUUUUAUAGGCCGAUUACGGCCUUGGGAGAAGGCGGAAUGCUAC | 14.8 | 11.1 |  | 
17 | GUAGCUAUCGGAGGAUAUUCAUACCGGAAACGGACAUGAGGAUCACCCAUGUGUCGAAAGCCUUGGGAGAAGGUCGAUAGCUAC | 260 | 87.4 |  | 
18 | CUCGAGUGAGGAUAUAUACUUCCAUCAUUUGAGAGAGAAGUAUAGAAGGCACAUGAGGAUCACCCAUGUAUAAA |  |  | 47.5 | 69.7
19 | GUUGGCUGAGGAUAUGCUUGCGUGCUUUUGUGUCGCGGGUGACAUGAGGAUCACCCAUGUAGAAGGUGGUCGGC |  |  | 818 | 673

Row | Sequence | apparent Kd [1] [nM] | apparent Kd [2] [nM] | apparent Kd [3] [nM] | apparent Kd [4] [nM]
20 | UGAUACAUGAGGAUCUCCCAUGACAUGAGGAUCACCCAUGUGCAGGAUAUACGUGUGAUAAUAUAGUAGAAGGGCAGUCUAUGU |  |  | 189 | 248
21 | UGUGGCGGUCAGAAGGCAACGUUGACAUGAGGAUCACCCAUGUUACCCUUGAGGAUAUGGCGGGCCUCACGUCGGUGGUAAUGA | 93.8 | 23.3 |  | 
22 | GUGCUUAACUAGAAGGCCGAUAGCAAAGCUAUCGGAGGAUAUGGGUUCCGGAAACGGACAUGAGGAUCACCCAUGUGGCACAAA | 121 | 14.6 |  | 
23 | UGGAGGUCAGGAUAUGCAUGGCGGGACUUGCGUCGUGGCGUGCAGAAGGGACAUGAGGAUCACCCAUGUGGAGC |  |  | 64.5 | 83.7
24 | GCUAUGUCAGGAUAUUGAUCGUGAUCGGAAAUGAUCGUGAUCGAGAAGGGACAUGAGGAUCACCCAUGUGUAGU |  |  | 166 | 492
25 | GUACGGAAGGAGAAGGGCUAGGAGGUCCAGCUUAUGUGUGUUGCAACAUGAGGAUCACCCAUGUAGCAGGAUAUCCUUUGUACA |  |  | 45.7 | 265
26 | UACGUACAGAAGUACUCCGGGUCCAGAAGGGACAUGAGGAUCACCCAUGUACCGUUGAUUGCUUGUCAGGAUAUGGACCCAGCC |  |  | 7.76 | 29
27 | GGCGGCGCGGGCCACCGCAGAACCAGAAGGACAUGAGGAUCACCCAUGUAACAAAACAGGGCGGUGUAGGAUAUGGCAGGCCCG |  |  | 41.9 | 89.5
28 | GUAGCUACAUGAGGAUCACCCAUGUAGGAUAUCGCUAUUGUAAUCAUGUUACAUGAUUACAAUAGCGAGAAGGACGUGUGCUAC |  |  | 9.03 | 10.4
29 | CAUACACAUGAGGAUCACCCAUGUGAGGAUAUGCGUACGUUGUCCGUAGGCGACGUGCGCAGAAGGCGCAAGGU |  |  | 63.3 | 81
30 | GGUGGACAUGAGGAUCACCCAUGUGAGGAUAUCGGCCGGCUCGUGGUGGCUGGCUUCUCGAGAAGGCGCAUAGU |  |  | 69.4 | 118
31 | UUGACAUUCAAGAAGGGUCACUCUACAUGAGGAUCACCCAUGUCUAUGGACAGGAUAUUGAUCGUCACCUGGUUAGCUUUCGGU | 770 | 19 |  | 
32 | GCGAUGAUCGAGAAGGCCACUACAUGAGGAUCACCCAUGUCGUGGUGUAUUGGAGGAUAUCGAUCGGCGUCUUAUGAGGAUAUA |  |  | 5.17 | 5.65
33 | AGAAGUAUGCAGGAUAUGGGAACCUAUUGACAUUCAGAAGGGCAUACAUGAGGAUCACCCAUGUGGCCUCCCAG |  |  | 19.3 | 35.1
34 | GACUGGCAGCUAGGAUAUGGGCGAUCACAUGAGGAUCACCCAUGUCAACAUCAAAACAAGAUUAACCAGAAGGAGCCGCGGGUU | 16.1 | 110 |  | 
35 | AUACACUAAGUGAGGAUAUCGAUUUCUUUAAGGAUCGAGAAGGCACAUGAGGAUCACCCAUGUUUGACGUGAAU |  |  | 34.4 | 75.8
36 | UUAAAUCAUGUAGGAUAUGCAUGGCGAAGCUACGCAGAAGGACAUGAGGAUCACCCAUGUUAUAGCUACCCGUUACGGUGGCAA |  |  | 89.1 | 239
37 | UGGGCGUGUGUCAGGAUAUGUGCUCUUCCUAGAGCGUAGAAGGGACAUGAGGAUCACCCAUGUCGAAUUGCCAA |  |  | 17.4 | 30.7
38 | UUUUCUUUUGUGAGGAUAUACUUCUUUUUCUUUUUGUAGAAGGCACAUGAGGAUCACCCAUGUUUUCUUUUCUC |  |  | 12.1 | 16

Row | Sequence | apparent Kd [1] [nM] | apparent Kd [2] [nM] | apparent Kd [3] [nM] | apparent Kd [4] [nM]
39 | AACAACCUAGGAUAUACAUGAGGAUCACCCAUGUUACUACUGGGUAAUCCCAAUUCGAGUAGAAGGAGGAUCAA |  |  | 47.7 | 87
40 | UAAGUGUGAGGAUAUGGUAAAGAUAAGAUGAUGAAAGAACUCCAGAAGGCACAUGAGGAUCACCCAUGUAGAUG |  |  | 39.4 | 141
41 | UUGGCGCGAUCCUGGGUCUCACAUGAGGAUCACCCAUGUAGAGAGGAUAUGCAUAGGGCCCAUUGGCAGAAGGCUCUACAUGAG |  |  | 101 | 47.3
42 | GCUUUAUUGGUCAGGAUAUACAUUUGUUACUCUUUGUAGAAGGGACAUGAGGAUCACCCAUGUACUUUACAUUC |  |  | 16 | 17.4
43 | UUGUUCUGAGGAUAUACAUGAGGAUCACCCAUGUGUUUCUGCUUGGUGUCUUGCGUAUGUAGAAGGCUGUUCUC |  |  | 36.5 | 36.3
44 | GGAGCACACAUUAACAUGAGGAUCACCCAUGUCAAAAGACAUGAGGAUAUGGAUCCGAAAAGCAUCCAGAAGGCAUGGUGCUCC | 567 | 184 |  | 
45 | CGCACUAUACAUGAGGAUCACCCAUGUUAUUAUGAGAUAGUCAGAAGGCAUUGUUAGUGAUAUUAUGAGGAUAUGAAUAGUGCG | 156 | 89.8 |  | 
46 | CAUCGGAAGCAGAAGGCAUGAACGGACAUGAGGAUCACCCAUGUUGGAAACUCAUGCCCGAAAGAUGAGGAUAUGCGUCCGGGU |  |  | 72.8 | 17
47 | GUGUACAUCGGAGGAUAUCAUGUAAAUACAUGAGGAUCACCCAUGUCGAUGGAGACAUCGGAGAUUGAGAAGGCCGAUGUACCG | 169 | 9.35 |  | 
48 | AUUUAUUAGUAAGGAUAUACUAGCGAUUAGCUUGUAGAAGGUACAGUCUUAUGUAUAGCAUGUUAACAUGAGGAUCACCCAUGU | 23.2 | 13.1 |  | 
49 | CUUUUGUGAGGAUAUCAGUAGUAAAAAAAUAAAAUUACUACUUAGAAGGCACAUGAGGAUCACCCAUGUUCCUC |  |  | 23.4 | 53
50 | AAGUAUAGAGGAUAUAGUGAGUACUACAUGAGGAUCACCCAUGUUCUUCGUUACGUAUUUCUAGAAGGCUGAUAAA |  |  | 105 | 248
51 | GUCCGGCGUGUAGGAUAUGGAUCCGAUUAGGAUCCAGAAGGACAUGAGGAUCACCCAUGUACAUGUAAACAGUCAUCACCGGAU |  |  | 7.5 | 23.5
52 | AAAUAGACAGGAUAUGCAUGAAAAUUAAAAAAAAAAAAAAAACAUGAGGAUCACCCAUGUAGAAGGGUCAAAAA |  |  | 107 | 99.5
53 | CAUUAAUUCAUUAUAGUAAUUAUACAGGAUAUGUAACAUGAGGAUCACCCAUGUAUUCUUGGUAAACAGAAGGGUAUUACAAGU |  |  | 13.7 | 12.8
54 | UUAUAAAAUAAAGGAUAUUCAUACCGGAAACGGACAUGAGGAUCACCCAUGUGGCGAAAGCCUUGGGAGAAGGUUAAAAUAUAU | 441 | 317 |  | 
55 | GUAUAUAGUGUGAGGAUAUGCUGGUCCUUGGAUCAGCAGAAGGCACAUGAGGAUCACCCAUGUAGUUUAUUUUA |  |  | 30.6 | 89.4
56 | ACAUGAUAUGUAGGAUAUCACAUUAAUUGAUUAAUAUUUGAAUAUAGGAUUUGAGAAGGACAUUUACAUGAGGAUCACCCAUGU |  |  | 20.1 | 14.4
